Screens deposited in PubChem by several laboratories.
MC4R antag cAMP – MC4R antagonists of cAMP signaling, primary screen, cell-based, TR-FRET, antagonist arm of biased-ligand search; Melanocortin receptor 4 (Homo sapiens), P32245; MC4R-expressing cells, MTII-stimulated cAMP, LANCE TR-FRET; inhibition, % at 6.5 µM; 360,000 compounds, 0.48% hits; AID 540295, 2011;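 active = inhibition above its plate's cutoff, the mean of tested wells on that plate plus 3 SD, cut at about 29% in these data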;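 also: 0% = Melanotan II alone and 100% = Melanotan II plus saturating MCL0020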
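Assay system: human MC4R-expressing U2OS cells; reagent: Melanotan II stimulation of cells; dosing: 6.5 µM single dose; timing: compound 30 min, challenge 1 h, detection 1 h; signal: TR-FRET cAMP assay; replicates: one well per compound, no replicates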
AI-2 QS modul – Vibrio harveyi AI-2 quorum sensing modulators, primary screen, JMH597 strain, luminescence/OD600 ratio | Vibrio harveyi JMH597 AI-2 luminescence/OD600 ratio, 9 h; stronger effect = lower value; strain lacks LuxN and CqsS sensors; 0 = neutral-control median | activity change, % at 7.5 µM | 300,000 compounds, 0.4% hits | AID 2094, 2009; in the data active = activity change below about -75%, passing the limit was not always enough;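 also: luminescence divided by OD600 gain over 9 h not by final OD600 alone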
MC4R ag barr – MC4R agonists recruiting beta-arrestin, primary screen, cell-based, luminescence, agonist arm of biased-ligand search; activation, % at 8.9 µM; 360,000 compounds, 0.98% hits; U2OS MC4R beta-arrestin complementation; percent of melanotan II response, DMSO zero;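 active = activation above a per-plate cutoff, the mean activation of sample wells on that plate plus 3 SD, cut at about 8% in these data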
NTR1 ag – agonists of human NTR1, primary screen, imaging, U2OS cells, beta-arrestin-GFP, high content | activation, % at 20 µM | Neurotensin receptor type 1 (Homo sapiens), P30989 | NTR1-U2OS beta-arrestin-GFP spot imaging, agonist mode | 330,000 compounds, 0.17% hits;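 active = activation at or above 40% of the spot to cytoplasm intensity ratio, with at least 20 cells analyzed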;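 also: 0% = DMSO without peptide and 100% = 100 nM NTR1 peptide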
Target sequence (P30989 whole entry, looked up): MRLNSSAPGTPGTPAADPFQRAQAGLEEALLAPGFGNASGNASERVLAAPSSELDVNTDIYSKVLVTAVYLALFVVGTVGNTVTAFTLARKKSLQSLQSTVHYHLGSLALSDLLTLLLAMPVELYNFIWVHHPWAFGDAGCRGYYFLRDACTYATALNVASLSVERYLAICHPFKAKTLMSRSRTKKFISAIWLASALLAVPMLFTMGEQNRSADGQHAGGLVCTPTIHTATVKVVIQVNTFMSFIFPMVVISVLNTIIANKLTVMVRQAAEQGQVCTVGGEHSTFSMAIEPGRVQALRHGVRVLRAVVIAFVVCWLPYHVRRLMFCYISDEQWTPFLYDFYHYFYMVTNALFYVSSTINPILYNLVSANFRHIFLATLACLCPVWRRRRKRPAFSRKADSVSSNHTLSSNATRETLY
NTR1 ag confirm – NTR1 agonists, single-dose retest, confirmation, imaging, U2OS cells, beta-arrestin-GFP, single concentration; shares compounds with NTR1 ag; NTR1-U2OS beta-arrestin-GFP translocation imaging; activation, % at 20 µM; 480 compounds, 38% hits; AID 504550, 2011;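 active = mean activation at 20 µM of at least 40%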;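 also: 0% = DMSO without peptide and 100% = 100 nM NTR1 peptide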
cAMP nonselect – nonselective cAMP signaling inhibitors, parental cells, counter-screen for MC4R biased antagonist project, cell-based, TR-FRET, U2OS, forskolin, triplicate; 1,600 compounds, 26% hits; LANCE TR-FRET; inhibition, % at 6.5 µM; shares compounds with MC4R antag cAMP;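 active = mean inhibition over triplicates above the low-control well mean plus 3 SD, set per campaign, cut at about 13% in these data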;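 also: signal is single emission at 671 nm which falls as cellular cAMP rises; 0% = forskolin-stimulated wells and 100% = buffer without forskolin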
MC4R cAMP antag – MC4R cAMP antagonists, retest, confirmation, cell-based, TR-FRET. shares compounds with MC4R antag cAMP. MC4R-expressing cells, MTII-stimulated cAMP. inhibition, % at 6.5 µM. 1,600 compounds, 27% hits. AID 602195, 2012; in the data active = inhibition above about 29%;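 also: 0% = agonist stimulated wells alone and 100% = agonist stimulated wells plus saturating reference antagonist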
MC4R barr ag – MC4R beta-arrestin agonists, retest, confirmation, cell-based, luminescence, U2OS. 2,400 compounds, 31% hits. U2OS MC4R beta-arrestin recruitment; scaled DMSO 0%, Melanotan II 100%. activation, % at 8.9 µM. shares compounds with MC4R ag barr;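 active = mean activation across replicates above the hit cutoff set in the earlier primary screen, cut at about 8% in these data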
MOR-DOR barr ag – agonists of MOR-DOR heterodimerization, counter-screen for MC4R biased agonist project, cell-based, luminescence; U2OS PathHunter beta-arrestin, beta-gal luminescence; percent of deltorphin B response, DMSO zero; 2,400 compounds, 5.8% hits; shares compounds with MC4R ag barr; activation, % at 9.2 µM;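 active = mean activation across replicates exceeds the hit threshold derived in the earlier primary screen, cut at about 18% in these data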;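 also: 100% = deltorphin B at 0.9 µM final and 0% = DMSO alone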
Numbers without * were called inactive; . = no result given. An excerpt weighted towards active compounds, which were near 1.8% of everything screened.

SMILES	MC4R antag cAMP	AI-2 QS modul	MC4R ag barr	NTR1 ag	cAMP nonselect	MC4R cAMP antag	others
CCOc1cccc(C2c3c(oc4ccccc4c3=O)C(=O)N2c2ccccn2)c1 (stereo not given)	.	8	.	6	.	.
COc1ccc(NC(=O)COc2coc(CN3CCN(c4ccccc4)CC3)cc2=O)cc1	-5	21	2	-1	.	.
NC(=S)N/N=C/c1ccccc1OCCSc1ccc(Cl)cc1	-13	13	11*	43*	.	.	NTR1 ag confirm=27;MC4R barr ag=1;MOR-DOR barr ag=6
CCn1c(SCC(=O)Nc2ccc(Cl)cc2)nc2nc3c(cc2c1=O)CCCC3	12	7	0	12	.	.
CCCC(=O)NC(NC(=S)Nc1ccc(N=Nc2ccccc2)cc1)C(Cl)(Cl)Cl (stereo not given)	29*	8	-3	18	-1	16
O=C1OCCC1Sc1nnnn1-c1ccccc1 (stereo not given)	15	16	-1	-3	.	.
CCCc1nc2oc3c(Cl)ncnc3c2c2c1CCCC2	18	9	-1	4	.	.
CC(C)(C)c1ccc(OCC(=O)Nc2ccncc2)c(Br)c1	-13	19	2	15	.	.
O=C(CNC(=O)/C(=C\c1ccc(Br)cc1)NC(=O)c1ccccc1)OCc1ccccc1	40*	20	-3	22	19*	48*
Cc1ccc(-c2nn(-c3ccccc3)cc2C=C2C(=O)CC(C)(C)CC2=O)cc1	31*	19	2	46*	18*	23
Cc1cccc(C(=O)OCC(=O)N2CCCC2=O)c1O	8	.	2	0	.	.
C=CCOc1cccc(C(=O)Nc2ncn[nH]2)c1	3	12	-1	-1	.	.
CCCCCCCCCn1c2c(c(=N)c3c1CCC3)CCCC2	-1	18	13*	72*	.	.	NTR1 ag confirm=79*;MC4R barr ag=6;MOR-DOR barr ag=7
C[C@H](CO)N1C[C@H](C)[C@@H](CN(C)C)Oc2c(NC(=O)CCC(F)(F)F)cccc2C1=O	2	.	-1	6	.	.
C=CCn1c(SCCOc2ccccc2)nnc1C(C)NC(=O)c1ccccc1 (stereo not given)	12	29	1	2	.	.
CCOC(=O)/C(=N\Nc1ccccc1Cl)N1CCN(c2ccccc2OC)CC1	29*	12	0	6	1	-2
CCn1nnnc1NCc1ccc(OCc2c(F)cccc2Cl)c(OC)c1	32*	20	0	1	-3	7
Cc1cccc(OCc2nnc(SCC(=O)N3CCCCC3)o2)c1	-2	25	0	1	.	.
CNC(=O)c1c(NC(=O)c2ccc(N3C(=O)CCC3=O)cc2)sc2c1CCC(C)C2 (stereo not given)	12	9	-2	1	.	.
CC(C)c1ccc(/C=N/NC(=O)CN(c2cccc(Cl)c2Cl)S(C)(=O)=O)cc1	0	39	22*	48*	.	.	NTR1 ag confirm=40;MC4R barr ag=6;MOR-DOR barr ag=8
COc1cc(O)c(CC=C(C)C)c(O)c1C(=O)CCc1ccc(O)cc1	-4	-9	36*	55*	.	.	NTR1 ag confirm=28;MC4R barr ag=32*;MOR-DOR barr ag=6
CCOC(=O)N1CCN(S(=O)(=O)N2CCCC(C(=O)NCCc3ccc(OC)c(OC)c3)C2)CC1 (stereo not given)	12	26	0	1	.	.
COc1cc2ccccc2cc1C(=O)Nc1ccc(O)cc1	-8	27	5	4	.	.
CCCc1nnc(NC(=O)CC(C)c2ccccc2)s1 (stereo not given)	30*	13	2	1	-15	-29
Cc1c(CN2CCC(CO)(CCOc3ccccc3)CC2)[nH]c2c(Cl)cccc12	5	-7	22*	67*	.	.	NTR1 ag confirm=34;MC4R barr ag=19*;MOR-DOR barr ag=17
SMILES	MC4R antag cAMP	AI-2 QS modul	MC4R ag barr	NTR1 ag	cAMP nonselect	MC4R cAMP antag	others
O=C(NCc1ccccc1Br)C1CCCO1 (stereo not given)	-1	34	-1	-1	.	.
CC1Cc2ccccc2N1C(=O)CO/N=C/c1ccccc1OC(F)F (stereo not given)	19	15	0	2	.	.
Cc1cccc(C(=O)Oc2ccc(/C=N/NC(=O)c3ccc(O)cc3)cc2)c1	0	9	16*	53*	.	.	NTR1 ag confirm=14;MC4R barr ag=6;MOR-DOR barr ag=3
Cc1ccc(CN2CCC(c3cc(-c4ccc(Cl)cc4)n[nH]3)CC2)cc1	2	-7	10*	61*	.	.	NTR1 ag confirm=6;MC4R barr ag=19*;MOR-DOR barr ag=10
COc1cc(/C=C2\C(=N)N3N=C(C)SC3=NC2=O)cc(Cl)c1OCCOc1ccc(NC(C)=O)cc1	30*	2	0	-1	6	1
COc1cc(S(=O)(=O)N2CCN(c3ccccn3)CC2)ccc1Br	1	10	-1	1	.	.
O=C(COc1ccc(C2SCCS2)cc1)Nc1ccc(Cl)cc1	10	23	-1	1	.	.
CC(OC(=O)c1cccc(N2C(=O)c3ccccc3C2=O)c1)C(=O)Nc1ccc(N(C)C)cc1 (stereo not given)	33*	16	0	0	-7	-15
C[C@H](NC(=O)c1[nH]cnc1C(=O)Nc1ccc(CNC(=O)OC(C)(C)C)cc1)C(=O)OCc1ccccc1	29*	23	6	32	-33	-43
CC(=O)Nc1cccc(OC(=O)COc2ccc(Br)cc2)c1	29*	2	2	0	-1	4
ON=C(CCc1ccccc1)CCc1ccccc1	4	.	5	.	.	.
CC1CCN(CCCNC(=O)c2ccc3c(=O)n(Cc4ccc(Cl)cc4)c(=S)[nH]c3c2)CC1	4	18	13*	52*	.	.	NTR1 ag confirm=57*;MC4R barr ag=9.9*;MOR-DOR barr ag=9
CCN(CC)C(=O)C(C)N(C#N)c1nc(Cl)nc(N(C)C)n1 (stereo not given)	43*	4	-2	0	11	28
